Data taken from ChEMBL document CHEMBL1275449, “Potent in vitro antifungal activities of naturally occurring acetylenic acids” (Antimicrob Agents Chemother, 2008).
Calls of active or inactive are those of the source.

Experiments:
Assay type in all cases: functional, organism-based
Candida albicans [1] = test: Antifungal activity against Candida albicans ATCC 90028 at 187.7 uM after 48 hrs by CLSI method
In short: (§1)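 Candida inocula came from 24–72-h SD agar colonies suspended in saline. They were diluted by OD630 standard curve into RPMI 1640 (0.2% dextrose, 0.03% glutamine, 0.165 M MOPS, pH 7.0) to 1.5 × 10³ CFU/ml. Compounds were run as 11 twofold dilutions in 20% DMSO-saline, in duplicate, at 35°C for 48 h, with OD530 read before and after. Percent growth at the top concentration, IC50, MIC, and MFC (SD agar plating) were derived.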

Cryptococcus neoformans [2] = test: Antifungal activity against Cryptococcus neoformans ATCC 66031 at 187.7 uM after 72 hrs by CLSI method
In short: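 SD broth replaced RPMI because growth in RPMI was poor; other CLSI conditions were kept. Inoculum was 1.5 × 10³ CFU/ml from colonies on SD agar, checked by plating. Twofold serial dilutions (11 concentrations) in 20% DMSO-saline were tested in duplicate. OD530 was read before and after incubation at 35°C for 72 h. Percent growth gave IC50; the MIC is the lowest concentration with no detectable growth.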

Candida tropicalis [3] = test: Antifungal activity against Candida tropicalis ATCC 750 at 187.7 uM after 48 hrs by CLSI method
In short: (§2)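 Yeast suspensions made from 3-5 colonies off 24-72 h SD agar plates in saline. They were diluted by OD630 standard curve in RPMI 1640 (0.2% dextrose, 0.03% glutamine, 0.165 M MOPS, pH 7.0) to 1.5 × 10³ CFU/ml. Twofold dilutions (11 concentrations, 20% DMSO-saline) run in duplicate. OD530 read before and after 35°C, 48 h. Line values are top test concentrations; no-growth endpoints give MIC/MFC.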

Candida albicans [4] = test: Antifungal activity against Candida albicans ATCC 90028 at 169.8 uM after 48 hrs by CLSI method; in short: as §1
Aspergillus flavus [5] = test: Antifungal activity against Aspergillus flavus ATCC 204304 at 169.8 uM after 48 hrs by CLSI method
Nakaseomyces glabratus = test: Antifungal activity against Candida glabrata ATCC 90030 at 169.8 uM after 48 hrs by CLSI method; in short: as §1
Trichophyton rubrum = test: Antifungal activity against Trichophyton rubrum ATCC MYA-4438 at 169.8 uM after 5 days by CLSI method
Candida tropicalis [6] = test: Antifungal activity against Candida tropicalis ATCC 750 at 169.8 uM after 48 hrs by CLSI method; in short: as §2
Candida albicans [7] = test: Antifungal activity against Fluconazole resistant Candida albicans isolate 1 at 169.8 uM after 48 hrs by CLSI method
In short: (§3)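 Candida in CLSI broth microdilution. Saline colony suspension set to 1.5 × 10³ CFU/ml (final) in MOPS-buffered RPMI 1640, pH 7.0. Test agent given as twofold serial dilutions in 20% DMSO-saline, duplicate wells. 35°C for 48 h. Growth read as OD530 before and after incubation. Percent inhibition scored at the highest test concentration.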

Candida parapsilosis = test: Antifungal activity against Candida parapsilosis ATCC 22019 at 169.8 uM after 48 hrs by CLSI method; in short: as §2
Aspergillus niger [8] = test: Antifungal activity against Aspergillus niger ATCC 16404 at 198.1 uM after 48 hrs by CLSI method
Cryptococcus neoformans [9] = test: Antifungal activity against Cryptococcus neoformans ATCC 90113 at 198.1 uM after 72 hrs by CLSI method
Candida albicans [10] = test: Antifungal activity against Fluconazole resistant Candida albicans isolate 1 at 9.4 uM after 48 hrs by CLSI method; in short: as §3
Pichia kudriavzevii = test: Antifungal activity against Candida krusei ATCC 6258 at 9.4 uM after 48 hrs by CLSI method; in short: as §3
[11] = test system: Trichophyton mentagrophytes; test: Antifungal activity against Trichophyton mentagrophytes ATCC 9533 at 9.4 uM after 5 days by CLSI method
In short: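 Trichophyton growth scraped from 1–6-week potato dextrose slants and filtered through Miracloth. Inoculum 2.7 × 10⁴ CFU/ml (final) in 5% Alamar blue-RPMI 1640 buffered with MOPS, pH 7.0. Duplicate twofold dilutions from 20% DMSO-saline. Incubated 35°C for 5 days. Fluorescence read at 544 nm excitation, 590 nm emission. Inhibition assessed at the highest test concentration.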

Aspergillus niger [12] = test: Antifungal activity against Aspergillus niger ATCC 16404 at 9.4 uM after 48 hrs by CLSI method
In short: (§4)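 Aspergillus growth on 1–6-week potato dextrose slants scraped and Miracloth-filtered. Inoculum sized by OD630 curve to 2.7 × 10⁴ CFU/ml (final) in 5% Alamar blue-RPMI 1640 (MOPS, pH 7.0). Duplicate twofold dilutions from 20% DMSO-saline. 35°C for 48 h. Fluorescence 544/590 nm read before and after. Percent inhibition taken at the highest test concentration.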

Aspergillus fumigatus = test: Antifungal activity against Aspergillus fumigatus ATCC 90906 at 9.4 uM after 48 hrs by CLSI method; in short: as §4
Candida albicans [13] = test: Antifungal activity against Candida albicans ATCC 90028 at 168.9 uM after 48 hrs by CLSI method; in short: as §1
Aspergillus flavus [14] = test: Antifungal activity against Aspergillus flavus ATCC 204304 at 168.9 uM after 48 hrs by CLSI method
Candida albicans [15] = test: Antifungal activity against Fluconazole resistant Candida albicans isolate 17 at 168.9 uM after 48 hrs by CLSI method; in short: as §3

Measured: Activity

CCCCCCCCCCC#CCCCCC(=O)O
inactive: Candida albicans [1] | Cryptococcus neoformans [2] | Candida tropicalis [3]

CCCCCCCCCCCCC#CCCCCC(=O)O [6-NONADECYNOIC ACID]
inactive: Candida albicans [4] | Aspergillus flavus [5] | Nakaseomyces glabratus | Trichophyton rubrum | Candida tropicalis [6] | Candida albicans [7] | Candida parapsilosis

CCCCCCCCCC#CCCCCC(=O)O
inactive: Aspergillus niger [8] | Cryptococcus neoformans [9]

CC(=O)N1CCN(c2ccc(OCC3COC(Cn4ccnc4)(c4ccc(Cl)cc4Cl)O3)cc2)CC1 (stereo not given) [KETOCONAZOLE]
inactive: Candida albicans [10] | Pichia kudriavzevii | [11] | Aspergillus niger [12] | Aspergillus fumigatus

CCCCCC#CCC#CCC#CCC#CCCCC(=O)O
inactive: Candida albicans [13] | Aspergillus flavus [14] | Candida albicans [15]
